Experimental data taken from ChEMBL document CHEMBL2331484, “Synthesis and biological evaluation of scopoletin derivatives” (Bioorg Med Chem, 2013).
Active and inactive are the calls of the source. The calls are words filed in the database; no cut-off is given here.

Assays:
[1] = test system: HUVEC; assay: Effect on total p38 MAPK level in VEGF-stimulated HUVEC pretreated at 10 to 50 umol/L for 30 mins before VEGF addition by Western blot analysis; format: functional, cell-based; conditions: Homo sapiens
[2] = test system: HUVEC; assay: Effect on total src level in VEGF-stimulated HUVEC pretreated at 10 to 50 umol/L for 30 mins before VEGF addition by Western blot analysis; format: functional, cell-based; conditions: Homo sapiens
[3] = test system: HUVEC; assay: Effect on total ERK1/2 level in VEGF-stimulated HUVEC pretreated at 10 to 50 umol/L for 30 mins before VEGF addition by Western blot analysis; format: functional, cell-based; conditions: Homo sapiens
[4] = test system: HUVEC; assay: Effect on total akt level in VEGF-stimulated HUVEC pretreated at 10 to 50 umol/L for 30 mins before VEGF addition by Western blot analysis; format: functional, cell-based; conditions: Homo sapiens
[5] = molecular target: MAP kinase p38 (Homo sapiens) (UniProt O15264+Q15759+Q16539+P53778); assay: Inhibition of VEGF receptor signaling in VEGF-stimulated HUVEC assessed a effect on p38 MAPK phosphorylation pretreated at 10 to 50 umol/L for 30 mins before VEGF addition by Western blot analysis; format: protein assay
[6] = Inhibition of VEGF receptor signaling in VEGF-stimulated HUVEC assessed a effect on src phosphorylation pretreated at 10 to 50 umol/L for 30 mins before VEGF addition by Western blot analysis; format: cell-based; conditions: Homo sapiens
[7] = Inhibition of VEGF receptor signaling in HUVEC assessed a inhibition of VEGF-induced Akt phosphorylation pretreated at 10 to 50 umol/L for 30 mins before VEGF addition by Western blot analysis; format: cell-based; conditions: Homo sapiens
[8] = test system: PANC-1; assay: Inhibition of MMP-2 protein expression in human PANC1 cells at 10 to 50 umol/L after 24 hrs by SDS-PAGE analysis; format: functional, cell-based
In short: (§1)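 Gelatin zymography of culture medium from equal numbers of PANC-1 cells exposed to compound for 24 h. Samples run non-reduced and unboiled on 10% polyacrylamide with 1 mg/mL gelatin. Gel washed in 2.5% Triton X-100 buffer, digested 14 h at 37 °C in Tris–HCl/CaCl2/ZnCl2 buffer pH 7.6, then Coomassie-stained. Clear bands imaged.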

[9] = Inhibition of VEGF receptor signaling in HUVEC assessed a inhibition of VEGF-induced ERK1/2 phosphorylation pretreated at 10 to 50 umol/L for 30 mins before VEGF addition by Western blot analysis; format: cell-based; conditions: Homo sapiens
[10] = test system: PANC-1; assay: Inhibition of MMP-9 protein expression in human PANC1 cells at 10 to 50 umol/L after 24 hrs by SDS-PAGE analysis; format: functional, cell-based; in short: as §1
[11] = organism: Gallus gallus; assay: Antiangiogenic activity in chicken embryo chorioallantoic membrane model assessed as inhibition of new blood vessel formation at 10 nmol/egg after 48 hrs by microscopy; format: functional, tissue-based
In short: (§2)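 Fertilized chicken eggs incubated seven days at 37.5 °C, ~55% humidity, and the air sac membrane was detached. Sterile 5 × 5 mm filter paper soaked with DMSO or compound (5 and 10 nmol/egg) was air-dried and placed on the CAM. Eggs were sealed and reincubated. Fat emulsion (20%) was injected into the CAM and vessels photographed. Three independent experiments.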

[12] = organism: Gallus gallus; assay: Antiangiogenic activity in chicken embryo chorioallantoic membrane model assessed as inhibition of new blood vessel formation at 5 nmol/egg after 48 hrs by microscopy; format: functional, tissue-based; in short: as §2
[13] = test system: HUVEC; assay: Antiangiogenic activity against HUVEC assessed as inhibition of VEGF-induced branching and network formation at 25 umol/L after 5 hrs by microscopy; format: functional, cell-based; conditions: Homo sapiens
In short: (§3)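 Matrigel-coated wells gelled 37 °C 30 min. DMSO or compound (final 25 µmol/L) added for 30 min before plating. After 5 h, enclosed complete tubes counted in five random fields by microscopy. Triplicate experiments, means ± SEM.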

[14] = test system: HUVEC; assay: Antiangiogenic activity against HUVEC assessed as inhibition of VEGF-induced tube formation at 25 umol/L after 5 hrs by microscopy; format: functional, cell-based; conditions: Homo sapiens; in short: as §3
[15] = test system: HUVEC; assay: Antiangiogenic activity against HUVEC assessed as inhibition of VEGF-induced cell migration at 25 umol/L after 20 hrs by Boyden chamber assay; format: functional, cell-based; conditions: Homo sapiens
In short: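 Boyden chamber, 8.0 µm membrane. HUVECs at 80% confluence serum-starved 12 h in basal medium and suspended at 1 × 10⁶ cells/mL. Pre-treated 30 min at room temperature with DMSO or compound (final 25 µmol/L). After 20 h cells fixed, stained, and counted in five random fields. Triplicate experiments.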

[16] = test system: HuT78; assay: Cytotoxicity against human HUT78 cells after 24 hrs by MTT assay; format: functional, cell-based; conditions: HuT78, 24 h
[17] = test system: K562; assay: Cytotoxicity against human K562 cells after 24 hrs by MTT assay; format: functional, cell-based; conditions: K562, 24 h
[18] = test system: HL-60; assay: Cytotoxicity against human HL60 cells after 24 hrs by MTT assay; format: functional, cell-based; conditions: HL-60, 24 h
[19] = Cytotoxicity against human SHG44 cells after 24 hrs by MTT assay; format: functional, cell-based; conditions: SHG-44, 24 h
[20] = test system: A-431; assay: Cytotoxicity against human A431 cells after 24 hrs by MTT assay; format: functional, cell-based; conditions: A-431, 24 h
[21] = test system: A549; assay: Cytotoxicity against human A549 cells after 24 hrs by MTT assay; format: functional, cell-based; conditions: A549, 24 h
[22] = test system: MKN-45; assay: Cytotoxicity against human MKN45 cells after 24 hrs by MTT assay; format: functional, cell-based; conditions: MKN-45, 24 h
[23] = test system: HCT-116; assay: Cytotoxicity against human HCT116 cells after 24 hrs by MTT assay; format: functional, cell-based; conditions: HCT-116, 24 h
[24] = test system: HepG2; assay: Cytotoxicity against human HepG2 cells after 24 hrs by MTT assay; format: functional, cell-based; conditions: HepG2, 24 h
[25] = test system: MDA-MB-231; assay: Cytotoxicity against human MDA-MB-231 cells after 24 hrs by MTT assay; format: functional, cell-based; conditions: MDA-MB-231, 24 h
[26] = test system: MDA-MB-435; assay: Cytotoxicity against human MDA-MB-435 cells after 24 hrs by MTT assay; format: functional, cell-based; conditions: MDA-MB-435, 24 h
[27] = test system: BXPC-3; assay: Cytotoxicity against human BxPC3 cells after 24 hrs by MTT assay; format: functional, cell-based; conditions: BXPC-3, 24 h
[28] = test system: PANC-1; assay: Cytotoxicity against human PANC1 cells after 24 hrs by MTT assay; format: functional, cell-based; conditions: PANC-1, 24 h
[29] = test system: PBMC; assay: Cytotoxicity against human PBMC after 24 hrs by MTT assay; format: cell-based
[30] = test system: HUVEC; assay: Antiproliferative activity against HUVEC assessed as growth inhibition rate after 24 hrs by MTT assay; format: functional, cell-based; conditions: Homo sapiens
In short: (§4)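 HUVECs (passages 3–5, primary cord isolates) seeded at 1 × 10⁴ cells/well. Medium replaced with M199 containing 1% FBS plus compound. Viability read by MTT after 24 h. Percent inhibition was calculated from A570 minus A630 of treated versus control wells, and IC50 determined. Triplicate experiments, means ± SEM.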

[31] = test system: HUVEC; assay: Antiproliferative activity against HUVEC assessed as growth inhibition rate at 100 uM after 24 hrs by MTT assay; format: functional; conditions: Homo sapiens, read-out: GI; in short: as §4
[32] = test system: HUVEC; assay: Antiproliferative activity against HUVEC assessed as growth inhibition rate at 10 uM after 24 hrs by MTT assay; format: functional; conditions: Homo sapiens, read-out: GI; in short: as §4
[33] = test system: HUVEC; assay: Antiangiogenic activity against HUVEC assessed as inhibition of VEGF-induced migration at 25 umol/L after 20 hrs by microscopy; conditions: Homo sapiens

Structure (SMILES) | Activity [1] | Activity [2] | Activity [3] | Activity [4] | inhibition [5] | inhibition [6] | inhibition [7] | inhibition [8] | inhibition [9] | inhibition [10] | inhibition [11] | inhibition [12] | inhibition [13] | inhibition [14] | inhibition [15] | IC50 [16] [µM] | IC50 [17] [µM] | IC50 [18] [µM] | IC50 [19] [µM] | IC50 [20] [µM] | other results
COc1cc2ccc(=O)oc2cc1OCC(=O)c1ccc(Br)cc1 | inactive | inactive | inactive | inactive | inactive | inactive | Active | Active | Active | Active | Active | Active | Active | Active | Active | 93.7 | 70 | 90.4 | > 100 | > 100 | IC50 [21]: > 100 µM; IC50 [22]: > 100 µM; IC50 [23]: > 100 µM; IC50 [24]: 90.4 µM; IC50 [25]: 47 µM; IC50 [26]: > 100 µM; IC50 [27]: > 100 µM; IC50 [28]: 63.7 µM; IC50 [29]: > 100 µM; IC50 [30]: 16.8 µM; inhibition of growth at 100 µM [31]: 97.5%; inhibition of growth at 10 µM [32]: 13.2%; inhibition [33]: Active
COc1cc2ccc(=O)oc2cc1OCC(=O)c1ccc(Cl)cc1 | inactive | inactive | inactive | inactive | inactive | inactive | Active | Active | inactive | Active | Active | Active | Active | Active | Active | 62.1 | 52.5 | 65.7 | > 100 | > 100 | IC50 [21]: > 100 µM; IC50 [22]: 99.2 µM; IC50 [23]: 59.5 µM; IC50 [24]: 56.3 µM; IC50 [25]: > 100 µM; IC50 [26]: 92.4 µM; IC50 [27]: > 100 µM; IC50 [28]: 19.8 µM; IC50 [29]: > 100 µM; IC50 [30]: 10 µM; inhibition of growth at 100 µM [31]: 83.8%; inhibition of growth at 10 µM [32]: 62.6%; inhibition [33]: Active
